Reference: ChEMBL document CHEMBL3232728, “Synthesis, molecular docking and biological evaluation of metronidazole derivatives containing piperazine skeleton as potential antibacterial agents” (Bioorg Med Chem, 2014)
In brackets after ≈: the same amount, converted by molar mass.

Assays:
[1] = tested on: Bacillus subtilis; assay: Antibacterial activity against Bacillus subtilis ATCC 530 after 24 hrs by two-fold serial dilution method; type: functional; settings: ATCC 530, 24 h
How it was run: (§1)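 Run in Mueller-Hinton medium, read by MTT method, with compounds tested in nutrient broth (NB) by two-fold serial dilution. Seeded broth containing microbial spores was prepared in NB from 24 h old cultures grown on nutrient agar.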

[2] = tested on: Staphylococcus aureus; assay: Antibacterial activity against Staphylococcus aureus ATCC 25923 after 24 hrs by two-fold serial dilution method; type: functional; settings: ATCC 25923, 24 h; how it was run: as §1
[3] = tested on: Escherichia coli; assay: Antibacterial activity against Escherichia coli ATCC 25922 after 24 hrs by two-fold serial dilution method; type: functional; settings: ATCC 25922, 24 h; how it was run: as §1
[4] = tested on: Pseudomonas aeruginosa; assay: Antibacterial activity against Pseudomonas aeruginosa ATCC 27853 after 24 hrs by two-fold serial dilution method; type: functional; settings: ATCC 27853, 24 h; how it was run: as §1
[5] = Inhibition of Staphylococcus aureus TyrRS compound preincubated for 10 mins by liquid scintillation counting in presence of L-ring-3,5-[3H]tyrosine
[6] = Toxicity in RBC (unknown origin) assessed as hemolysis; type: cell-based; settings: erythrocyte

| Compound | MIC [1] | MIC [2] | MIC [3] | MIC [4] | IC50 [5] | LC30 [6] |
| --- | --- | --- | --- | --- | --- | --- |
| COc1cccc(N2CCN(CCn3c([N+](=O)[O-])cnc3C)CC2)c1 | 0.805 µg/mL (≈ 2.33 µM) | 0.656 µg/mL (≈ 1.9 µM) | > 50 µg/mL | > 50 µg/mL | 7.65 µM | > 10000 µg/mL |
| Cc1ncc([N+](=O)[O-])n1CCN1CCN(c2ccc(F)cc2)CC1 | > 50 µg/mL | > 50 µg/mL | > 50 µg/mL | > 50 µg/mL | 25.2 µM | > 10000 µg/mL |
| Cc1ncc([N+](=O)[O-])n1CCN1CCN(c2cccc(Cl)c2Cl)CC1 | 14.4 µg/mL (≈ 37.4 µM) | 11.1 µg/mL (≈ 28.9 µM) | > 50 µg/mL | > 50 µg/mL | 13.6 µM | > 10000 µg/mL |
| Cc1ncc([N+](=O)[O-])n1CCN1CCN(c2cccc(Cl)c2)CC1 | 2.57 µg/mL (≈ 7.34 µM) | 1.8 µg/mL (≈ 5.15 µM) | > 50 µg/mL | > 50 µg/mL | 10.5 µM | > 10000 µg/mL |
| COc1ccccc1N1CCN(CCn2c([N+](=O)[O-])cnc2C)CC1 | 0.272 µg/mL (≈ 0.787 µM) | 0.583 µg/mL (≈ 1.69 µM) | > 50 µg/mL | > 50 µg/mL | 1.12 µM | > 10000 µg/mL |
| Cc1ncc([N+](=O)[O-])n1CCN1CCN(c2cccc(C(F)(F)F)c2)CC1 | 3.29 µg/mL (≈ 8.58 µM) | 18.1 µg/mL (≈ 47.2 µM) | > 50 µg/mL | > 50 µg/mL | 15.3 µM | > 10000 µg/mL |
| Cc1ccc(N2CCN(CCn3c([N+](=O)[O-])cnc3C)CC2)c(C)c1 | 4.31 µg/mL (≈ 12.6 µM) | 1.61 µg/mL (≈ 4.69 µM) | > 50 µg/mL | > 50 µg/mL | 12.6 µM | > 10000 µg/mL |
| Cc1ncc([N+](=O)[O-])n1CCN1CCN(c2ccc(Cl)c(Cl)c2)CC1 | 6.83 µg/mL (≈ 17.8 µM) | 11.6 µg/mL (≈ 30.1 µM) | > 50 µg/mL | > 50 µg/mL | 16.2 µM | > 10000 µg/mL |
| COc1ccc(N2CCN(CCn3c([N+](=O)[O-])cnc3C)CC2)cc1 | 0.033 µg/mL (≈ 0.0955 µM) | 0.123 µg/mL (≈ 0.356 µM) | > 50 µg/mL | > 50 µg/mL | 0.0067 µM | > 10000 µg/mL |
| O=C(N[C@H](CO)[C@H](O)c1ccc([N+](=O)[O-])cc1)C(Cl)Cl [CHLORAMPHENICOL] | 0.078 µg/mL (≈ 0.241 µM) | 0.178 µg/mL (≈ 0.551 µM) | 0.064 µg/mL (≈ 0.198 µM) |  |  |  |
| CC1(C)S[C@@H]2[C@H](NC(=O)Cc3ccccc3)C(=O)N2[C@H]1C(=O)O [PENICILLIN G] | 0.335 µg/mL (≈ 1 µM) | 1.02 µg/mL (≈ 3.06 µM) | 22.8 µg/mL (≈ 68.3 µM) | 18.6 µg/mL (≈ 55.7 µM) |  |  |

Second part, led by results:

| MIC [1] | MIC [2] | MIC [3] | MIC [4] | IC50 [5] | Compound | LC30 [6] |
| --- | --- | --- | --- | --- | --- | --- |
| 1.55 µg/mL (≈ 4.92 µM) | > 50 µg/mL | > 50 µg/mL | > 50 µg/mL | 20.5 µM | Cc1ncc([N+](=O)[O-])n1CCN1CCN(c2ccccc2)CC1 | > 10000 µg/mL |
| 0.142 µg/mL (≈ 0.406 µM) | 0.203 µg/mL (≈ 0.58 µM) | > 50 µg/mL | > 50 µg/mL | 0.0086 µM | Cc1ncc([N+](=O)[O-])n1CCN1CCN(c2ccccc2Cl)CC1 | > 10000 µg/mL |
| > 50 µg/mL | 17.1 µg/mL (≈ 51.3 µM) | > 50 µg/mL | > 50 µg/mL | 23.4 µM | Cc1ncc([N+](=O)[O-])n1CCN1CCN(c2ccccc2F)CC1 | > 10000 µg/mL |
| 0.011 µg/mL (≈ 0.0271 µM) | 0.003 µg/mL (≈ 0.0074 µM) | > 50 µg/mL | > 50 µg/mL | 0.0024 µM | Cc1ncc([N+](=O)[O-])n1CCN1CCN(C(c2ccccc2)c2ccccc2)CC1 | > 10000 µg/mL |
| 0.185 µg/mL (≈ 0.421 µM) | 0.593 µg/mL (≈ 1.35 µM) | > 50 µg/mL | > 50 µg/mL | 1.72 µM | Cc1ncc([N+](=O)[O-])n1CCN1CCN(C(c2ccccc2)c2ccc(Cl)cc2)CC1 (configuration not stated) | > 10000 µg/mL |
| > 50 µg/mL | > 50 µg/mL | > 50 µg/mL | > 50 µg/mL | 25.8 µM | Cc1ncc([N+](=O)[O-])n1CCN1CCN(C(c2ccc(F)cc2)c2ccc(F)cc2)CC1 | > 10000 µg/mL |
